For data set [1] the following is noted: human Phase 1, even at the highest doses; cited from earlier work.
For data set [2] the following is noted: five Phase 1 study arms, including aged subjects; cited from earlier work.
Data set [3] concerns the target T1, human calpain-1 (Homo sapiens, UniProt P07384).
T1 sequence (P07384 1-714): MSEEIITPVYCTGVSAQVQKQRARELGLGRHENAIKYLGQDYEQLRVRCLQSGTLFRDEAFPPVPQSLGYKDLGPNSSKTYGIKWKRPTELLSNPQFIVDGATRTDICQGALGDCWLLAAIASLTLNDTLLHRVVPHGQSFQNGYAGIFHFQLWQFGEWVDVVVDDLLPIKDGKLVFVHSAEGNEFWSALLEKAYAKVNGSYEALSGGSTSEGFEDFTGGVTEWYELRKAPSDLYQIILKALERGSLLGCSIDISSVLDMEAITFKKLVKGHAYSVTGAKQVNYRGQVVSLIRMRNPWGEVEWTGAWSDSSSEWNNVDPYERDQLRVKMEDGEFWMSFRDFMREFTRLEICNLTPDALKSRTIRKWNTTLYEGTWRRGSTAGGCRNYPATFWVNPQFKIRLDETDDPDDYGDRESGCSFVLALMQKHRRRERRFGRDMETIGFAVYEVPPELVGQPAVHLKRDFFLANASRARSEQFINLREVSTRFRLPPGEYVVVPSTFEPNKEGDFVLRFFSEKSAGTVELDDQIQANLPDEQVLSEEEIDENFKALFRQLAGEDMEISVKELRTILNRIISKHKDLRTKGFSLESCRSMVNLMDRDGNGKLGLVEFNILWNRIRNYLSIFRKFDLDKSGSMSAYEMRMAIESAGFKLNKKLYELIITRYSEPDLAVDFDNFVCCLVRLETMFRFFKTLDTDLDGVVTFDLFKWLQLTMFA
T1 sequence (P04632 1-268 partner): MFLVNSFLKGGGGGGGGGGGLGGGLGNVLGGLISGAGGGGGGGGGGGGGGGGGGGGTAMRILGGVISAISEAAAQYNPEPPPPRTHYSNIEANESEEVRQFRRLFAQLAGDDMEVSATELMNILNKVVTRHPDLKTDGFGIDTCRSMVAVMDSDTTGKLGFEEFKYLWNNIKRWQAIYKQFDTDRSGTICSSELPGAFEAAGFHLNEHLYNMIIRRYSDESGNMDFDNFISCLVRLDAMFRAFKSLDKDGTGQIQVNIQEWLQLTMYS
Nature of the data set: Calpain-1 inhibition assay. In kind it is biochemical. Particulars: for Calpain-1 % Inhibition at 1 μM: 1 μM compound, three replicates, errors estimated <10%; for inhibition at 1 µM: read-out: Calpain-1 % Inhibition at 1 μM.

Data set [4] concerns the target human cathepsin B (Homo sapiens, UniProt P07858). In words: Cathepsin B inhibition assay. In kind it is biochemical. The settings on record: for CatB % Inhibition at 1 μM: 1 μM compound, three replicates; for inhibition at 1 µM: read-out: CatB % Inhibition at 1 μM.
In data set [5] the target is T2, human cathepsin K (Homo sapiens, UniProt P43235).
T2 sequence (P43235 115-329): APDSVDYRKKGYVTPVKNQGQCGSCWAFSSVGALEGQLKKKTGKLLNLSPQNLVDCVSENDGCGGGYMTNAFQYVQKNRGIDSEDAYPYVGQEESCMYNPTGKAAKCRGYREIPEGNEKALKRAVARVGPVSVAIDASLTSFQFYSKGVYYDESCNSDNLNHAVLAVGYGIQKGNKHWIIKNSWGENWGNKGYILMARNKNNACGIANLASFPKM
In words: Cathepsin K inhibition assay. In kind it is biochemical. Particulars: for CatK % Inhibition at 1 μM: 1 μM compound, three replicates; for inhibition at 1 µM: read-out: CatK % Inhibition at 1 μM.

Data set [6] deals with T3, papain (Carica papaya, UniProt P00784).
T3 sequence (P00784 134-345): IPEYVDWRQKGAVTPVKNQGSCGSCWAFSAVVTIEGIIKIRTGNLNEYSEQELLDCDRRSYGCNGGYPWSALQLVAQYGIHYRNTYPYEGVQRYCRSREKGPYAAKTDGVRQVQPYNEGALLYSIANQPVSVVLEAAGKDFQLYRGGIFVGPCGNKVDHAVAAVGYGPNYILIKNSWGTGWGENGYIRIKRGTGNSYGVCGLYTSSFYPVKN
In words: Papain inhibition assay. It is filed as biochemical. Particulars: for Papain % Inhibition at 1 μM: 1 μM compound, three replicates; for inhibition at 1 µM: read-out: Papain % Inhibition at 1 μM.

Data set [7] concerns scopolamine-induced cognitive deficit in mice. Nature of the data set: Step-through passive avoidance. In kind it is in vivo. The settings on record: scopolamine 1 mg/kg, drug 10 mg/kg i.p. In short, it runs like this:
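Mice receive scopolamine 1 mg/kg in saline by i.p. injection 30 min before training, then test compound (10 mg/kg) or vehicle 20 min before training. During training, entry into the dark compartment delivers an electric shock. The read-out is the latency to enter the dark compartment.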

“Also recorded” adds a separate entry of the source.

The values that follow come from paper PMC8583780 (ChemMedChem, 2020).

As for `O=C(NC1CC1)C(=O)C(Cc1ccccc1)NC(=O)[C@H]1CCC(=O)N1Cc1ccccc1` (stereo partly shown) [ABT-957, alicapistat], the “Measured CSF concentrations” value in data set [1] is 9 to 21 nM. The Treatment-associated adverse events result in data set [2] is listed as “no treatment-associated adverse events were identified”.
With `CCC(NC(=O)[C@H](CC(C)C)NC(=O)OCc1ccccc1)C(=O)C(=O)NCCCN1CCOCC1` (stereo partly shown) [AK-295], the “Calpain-1 % Inhibition at 1 μM” value in data set [3] is 100%. Moreover, the “CatB % Inhibition at 1 μM” value in data set [4] was 18.0%. In data set [5], the “Cathepsin K inhibition in words” value was “potent inhibitor of cathepsin K” and the “CatK % Inhibition at 1 μM” value was 100%. For the same compound, the “Papain % Inhibition at 1 μM” value in data set [6] turned out to be 18.7%.
As to `CCCNC(=O)[C@H]1O[C@@H]1C(=O)N[C@H](C(=O)N1CCC[C@H]1C(=O)O)[C@@H](C)CC` [CA-074], the “Calpain-1 % Inhibition at 1 μM” value in data set [3] is given as 4.72%. Also, in data set [4], the “CatB % Inhibition at 1 μM” value is reported as 100%. In data set [5], the “CatK % Inhibition at 1 μM” value is listed as 70.5%. Moreover, the “Papain % Inhibition at 1 μM” value in data set [6] amounted to 16.8%.
Compound `O=C(NCc1ccc(F)cc1)C(=O)[C@H](Cc1ccccc1)NC(=O)[C@H]1CCC(=O)N1Cc1ccccc1` [Compound 1c, (R)-1-benzyl-N-((S)-4-((4-fluorobenzyl)amino)-3,4-dioxo-1-phenylbutan-2-yl)-5-oxopyrrolidine-2-carboxamide] had an IC50 in data set [3] of 78 ± 10 nM. The inhibition at 1 µM stood at 98.1% in data set [3], 11.4% in data set [4], 13.5% in data set [5] and 15.2% in data set [6]. Moreover, the “Memory restoration in STPA, in words” value in data set [7] is on record as “restored cognitive function; also recorded: restored memory”.
Take `O=C(NCc1ccc(F)cc1)C(=O)[C@@H](Cc1ccccc1)NC(=O)[C@H]1CCC(=O)N1Cc1ccccc1` [Compound 1g, (R)-1-benzyl-N-((R)-4-((4-fluorobenzyl)amino)-3,4-dioxo-1-phenylbutan-2-yl)-5-oxopyrrolidine-2-carboxamide]: in data set [3], the “Calpain-1 potency in words” value is “greatly reduced potency” and the inhibition at 1 µM is 31.8%.
On to `CC(C)CCNC(=O)[C@H](CC(C)C)NC(=O)[C@H]1O[C@@H]1C(=O)O` [Compound E-64c], for which the “Calpain-1 % Inhibition at 1 μM” value in data set [3] is 86.0%. Moreover, the “CatB % Inhibition at 1 μM” value in data set [4] turned out to be 99.3%. The “CatK % Inhibition at 1 μM” value in data set [5] came out at 100%. The “Papain % Inhibition at 1 μM” value in data set [6] is listed as 97.6%.
Regarding `CCOC(=O)[C@H]1O[C@@H]1C(=O)N[C@@H](CC(C)C)C(=O)NCCC(C)C` [Compound E-64d], the “Memory restoration in STPA, in words” value in data set [7] is on record as “restore memory”.
As for `CC(C)(F)C[C@H](N[C@@H](c1ccc(-c2ccc(S(C)(=O)=O)cc2)cc1)C(F)(F)F)C(=O)NC1(C#N)CC1` [odanacatib], the inhibition at 1 µM in data set [3] stood at 7.1%; in data set [4], 57.2%; in data set [5], 99.8%; in data set [6] it was 14.7%.
